Measurements from the EternaBench riboswitch data.

Test system: MS2 coat protein
Test: apparent Kd, MS2 coat protein; higher = weaker binding; RNA-MaP array
In short: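 The designed RNAs, transcribed from sequenced DNA templates on an Illumina sequencing chip, were incubated with fluorescently labeled MS2 coat protein at room temperature. Protein ranged from 1.5 nM to 3 μM, with 0.8–1.5 h incubation at the lowest and 10–20 min at the highest concentrations, in Tris-HCl pH 7.5 buffer with KCl, MgCl2, BSA, DTT, tRNA and Tween20, with or without input ligand. The median of per-cluster binding-curve fits gives the apparent Kd, and designs measured on fewer than 10 clusters were excluded.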

[1] = designed as: ON switch for flavin mononucleotide, no ligand
[2] = ligand present: flavin mononucleotide, designed as: ON switch for flavin mononucleotide
[3] = designed as: OFF switch for flavin mononucleotide, no ligand
[4] = ligand present: flavin mononucleotide, designed as: OFF switch for flavin mononucleotide

Question: “UUAGUGGAACGGAAGGAUAUGAGCCACCCUACAUGAGGAUCACCCAUGUGAGCGUUGGCAGCGCAUCAGAAGGUCCUCCUACGAGU” was tested. Which “apparent Kd” value [1] did it give?
Answer: 6.63 nM

Question: What about the “apparent Kd” value [2] of the same sequence?
Answer: 5.9 nM

Question: What does the source list for “CACUACAUGAGGAUCACCCAUGUCUUCCGACGAGGACCGGUACGGCCGCCACUCGAACCUCCAACUAAUACCUCAACCGUCUGAU”?
Answer: apparent Kd (designed as: ON switch for tryptophan, no ligand): 80.5 nM; apparent Kd (ligand present: tryptophan, designed as: ON switch for tryptophan): 54.6 nM

Question: Which “apparent Kd” value [1] does the source give for “AGGAGACGCAAGGAGGAUAUUCAUAUGGUAACAUGAGGAUCACCCAUGUAGUUCUAGUUGGGACUGAAGAAGGCCUUGCUAGCGCA” here?
Answer: 21.7 nM

Question: What about the “apparent Kd” value [2] of the same sequence?
Answer: 11.3 nM

Question: For “GUACCACUCAAGAAGGACCUAGUUCACUAACCUGUGACAUGAGGAUCACCCAUGUGGCUAUUGCGGUAGGAUAUUGAAGACCGG”, which “apparent Kd” value [1] is on record?
Answer: 157 nM

Question: What about the “apparent Kd” value [2] of the same sequence?
Answer: 69.1 nM

Question: “AAAUUCGGGAUCUAGGAUAUGUGCGUUUACACAUGAGGAUCACCCAUGUCUCACAGCCGUUUACCACAGAAGGAGAAACGACCUUA” was tested. Which “apparent Kd” value [1] did it give?
Answer: 31.1 nM

Question: And the “apparent Kd” value [2]?
Answer: 23.9 nM

Question: Which “apparent Kd” value [1] does the source give for “UUACAUACCUUAGGAUAUCAUCGUAGUAGGGCAAUAUAACAUGAGGAUCACCCAUGUCUCGUGCGUGAGAAGGAAGAACGUCAU” here?
Answer: 32.7 nM

Question: And the “apparent Kd” value [2]?
Answer: 27.8 nM

Question: “CGGCAUGGAACAGGAUAUGGGUAAUUCAUUUGACCAGAAGGGUUCUUCAGCAGCCGUUGCACAUGAGGAUCACCCAUGUCAUAU” was tested. Which “apparent Kd” value [1] did it give?
Answer: 29.7 nM

Question: What about the “apparent Kd” value [2] of the same sequence?
Answer: 10 nM

Question: Which results are given for “UCGUCAUUGAACAGCACAUGAGGAUCACCCAUGUUUAGAUCUAGAAGGCCUUUCUCGAAGACCCAGGAGGAUAUAGUGAAGUGG”?
Answer: apparent Kd [3]: 21.8 nM; apparent Kd [4]: 18.7 nM

Question: “UUUGAGGCAGGAUAUAACAUCUUUGACAUGAGGAUCACCCAUGUGGUGUCCCGGUUUUAAUUAGAAGGGCCAGGCU” was tested. Which “apparent Kd” value [3] did it give?
Answer: 692 nM

Question: And the “apparent Kd” value [4]?
Answer: 727 nM

Question: Which “apparent Kd” value [3] does the source give for “UUCCUUGUCGAGAAGGAAUGGCACUUGAGGCGAUUAGGAUAUCGAUACAUGAGGAUCACCCAUGUUGUGUCUCAUAGUAUGACA” here?
Answer: 12 nM

Question: What about the “apparent Kd” value [4] of the same sequence?
Answer: 12.4 nM

Question: Which “apparent Kd” value [3] does the source give for “UAUCUUGAUAGAGGAUAUGAUAUUAAAGAAUAAUCAGAAGGCUAGUCAGAUCUUCUACAUGAGGAUCACCCAUGUUCGCGAACC” here?
Answer: 211 nM

Question: What about the “apparent Kd” value [4] of the same sequence?
Answer: 208 nM

Question: How did the “apparent Kd” value [3] turn out when “AUCAUGAUUUUAGGAUAUAUGACGUUAUACAAUGGACAUGAGGAUCACCCAUGUAGUCGCGCUCUAUAGAAGGAAAGCUCAGUU” was run?
Answer: 44.1 nM

Question: And the “apparent Kd” value [4]?
Answer: 36.5 nM

Question: Which results are given for “AGGAACGAAGGAUAUGAUGAAUAGUACAUGAGGAUCACCCAUGUGGCCACCUUAGACAUCUCAGAAGGACGAUACU”?
Answer: apparent Kd [3]: 33.6 nM; apparent Kd [4]: 25.1 nM

Question: For “UCGGAAAAGAAAGGAUAUCGCAUGGAUUGUUGUCGAGAAGGUUCAAAUCGACAUGAGGAUCACCCAUGUCGAGUCCAUACUCCU”, which “apparent Kd” value [1] is on record?
Answer: 76 nM

Question: And the “apparent Kd” value [2]?
Answer: 53.7 nM

Question: What does the source list for “GUUCGGCGAGGAUAUCUGCUACAGUACAUGAGGAUCACCCAUGUGGGUUAUGUCCGGUCCAGAGAAGGCGCUGCCA”?
Answer: apparent Kd [3]: 33.4 nM; apparent Kd [4]: 47.9 nM

Question: What does the source list for “CAGUGAAGAGGAUAUACAUGAGGAUCACCCAUGUACCGUGGUCCAUAUCAUAAUUCGAGUAGAAGGCUUAACCA”?
Answer: apparent Kd [3]: 114 nM; apparent Kd [4]: 108 nM

Question: “GCUACACAUGAGGAUCACCCAUGUCAGGUCACUGAAGGAUAUAUUACUUAAUCCUGGGUCAUAGAAGGUCAAUUGC” was tested. Which “apparent Kd” value [1] did it give?
Answer: 31.4 nM

Question: What about the “apparent Kd” value [2] of the same sequence?
Answer: 21.9 nM

Question: Which results are given for “UACGAGUAAGGAUAUACACUGACCCAAAGAGUACAGAAAAUGUAGAAGGUACAUGAGGAUCACCCAUGUAGGUG”?
Answer: apparent Kd [3]: 85.2 nM; apparent Kd [4]: 94.3 nM

Question: How did the “apparent Kd” value [3] turn out when “AAGCUCUCAGGAUAUACAUGAGGAUCACCCAUGUGGUCGUAUUUAAAGUGGAGCAGCAGUAGAAGGGAGGCGAC” was run?
Answer: 24.5 nM

Question: What about the “apparent Kd” value [4] of the same sequence?
Answer: 20.4 nM

Question: With “GCUGCUCAUCAAAACUGGACAUGAGGAUCACCCAUGUCUUUGCAGGAUAUUGAUCGUCAGUACAUCAAGAAGGGCACGCGGCAA” as the sequence, how does the “apparent Kd” value [1] read?
Answer: 12.9 nM

Question: What about the “apparent Kd” value [2] of the same sequence?
Answer: 9.89 nM
